Calls of active or inactive are those of the source. No cut-off for these calls is given here.
What was measured:
[1] = Cell cycle arrest in human STS-26T cells assessed as accumulation in G1 phase at 1 uM after 24 hrs; assay type: functional, cell-based
How it was run: (§1)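 STS-26T cells were grown in RPMI-1640 with 5% FBS and penicillin/streptomycin at 37 °C under 5% CO2. About 24 h after plating, cells were treated with 1 µM compound, alone or with 1 µM lovastatin, against a DMSO control. After 24 h, DNA content was read by flow cytometry (at least 10^4 events). G1, S and G2/M percentages of the nonapoptotic population came from histogram fitting.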

[2] = Cell cycle arrest in human STS-26T cells assessed as accumulation in G2/M phase at 1 uM after 24 hrs; assay type: functional, cell-based; how it was run: as §1
[3] = Cell cycle arrest in human STS-26T cells assessed as accumulation in S phase at 1 uM after 24 hrs; assay type: functional, cell-based; how it was run: as §1
[4] = Apoptosis in human STS-26T cells at 1 uM after 24 hrs; assay type: functional
[5] = test system: STS-26T; assay: Growth inhibition of human STS-26T cells at 1 to 5 uM after 24 hrs; assay type: functional, cell-based
How it was run: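 STS-26T cultures were plated in medium with 5% FBS and dosed about 24 h later at 1, 3 or 5 µM, alone or with 1 µM lovastatin, against a DMSO vehicle. Cells were harvested at various times by trypsinization and counted with a hemocytometer; viability was judged by trypan blue exclusion. Values are means ± SD of three culture dishes.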

[6] = molecular target: Protein farnesyltransferase (Rattus norvegicus); assay: Inhibition of farnesyltransferase assessed as farnesylation of Dansyl-GCVLS peptide

SMILES: CC[C@H](C)C(=O)O[C@H]1C[C@@H](C)C=C2C=C[C@H](C)[C@H](CC[C@@H]3C[C@@H](O)CC(=O)O3)[C@H]21 [LOVASTATIN]
- Activity [1]: 53%
- Activity [2]: 10%
- Activity [3]: 37%
- Activity [4]: 0.3%

SMILES: C=CC/C(=C\COP(=O)(OCc1ccc([N+](=O)[O-])o1)N(C)CCCCCl)CC/C=C(\C)CCC=C(C)C (centres undefined)
- Activity [1]: 48%
- Activity [2]: 12%
- Activity [5]: inactive
- Activity [3]: 40%
- Activity [4]: 0.5%

SMILES: CC(C)=CCC/C(C)=C/CC/C(=C/COP(=O)(O)O)CC=C(C)C
- IC50 [6]: 5000 nM

SMILES: CC(C)=CCC/C(C)=C/CC/C(=C/COP(=O)(OCc1ccc([N+](=O)[O-])o1)N(C)CCCCCl)CC=C(C)C (centres undefined)
- Activity [5]: inactive

SMILES: CC(C)=CCC/C(C)=C/CC/C(=C/COP(=O)(O)O)C(C)(C)C
- IC50 [6]: 16 nM

SMILES: CC(C)=CCC/C(C)=C/CC/C(=C/COP(=O)(OCc1ccc([N+](=O)[O-])o1)N(C)CCCCCl)C(C)(C)C (centres undefined)
- Activity [5]: inactive

SMILES: C=CC/C(=C\COP(=O)(O)O)CC/C=C(\C)CCC=C(C)C
- IC50 [6]: 13 nM

Reference: ChEMBL document CHEMBL1145405, “Synthesis, biochemical, and cellular evaluation of farnesyl monophosphate prodrugs as farnesyltransferase inhibitors” (J Med Chem, 2007)
